According to ChEMBL document CHEMBL1123026, “Preparation and antiarthritic and analgesic activity of 4,5-diaryl-2-(substituted thio)-1H-imidazoles and their sulfoxides and sulfones” (1985):

Columns and labels:
Type in all cases: functional
Mus musculus [1] = experiment: Effective dose determined by mouse phenyl-p-benzoquinone writhing (PQW) assay after peroral administration; details: po
In short: (§1)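 Fasted (17-21 h) female white mice, 5-20 per double-blind test, dosed orally with compound suspended in 1% methylcellulose. 0.20 mL aqueous 0.01% phenyl-p-benzoquinone given i.p. 6 min before a 10-min observation for stretching/writhing. ED50 (dose protecting 50% of mice) calculated by the moving-average method.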

Rattus norvegicus [2] = experiment: Decrease in paw volume by the effect of compound at a dose of 80 mg/kg
In short: (§2)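 Male Lewis rats (130-150 g) got 0.1 mL adjuvant (heat-killed Mycobacterium butyricum, 5 mg/mL in mineral oil) subplantar in the right hind paw and were left 2 weeks. Groups of 10 matched for severity were dosed orally by gavage (PVA-acacia vehicle, 10 mL/kg) for 7 days. Uninjected left hind paw volume was read the next day. % decrease = (arthritic control − treated)/(arthritic − nonarthritic control) × 100; Student's t-test.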

Mus musculus [3] = experiment: Effective dose by mouse phenyl-p-benzoquinone writhing (PQW)assay after peroral administration; 15.5-103; details: po
Mus musculus [4] = experiment: Effective dose by mouse phenyl-p-benzoquinone writhing (PQW)assay after peroral administration; activity value ranges from (57.4 - 203.2); details: po; in short: as §1
Rattus norvegicus [5] = experiment: Effective dose determined against rat adjuvant arthritis after peroral administration; details: po
In short: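 Male Lewis rats (130-150 g) given 0.1 mL Mycobacterium butyricum adjuvant (5 mg/mL in mineral oil) s.c. into the right hind paw; arthritis developed for 2 weeks. Groups of 10 matched for severity were dosed orally by gavage in PVA-acacia vehicle (10 mL/kg) for 7 days. Uninjected left paw volume was measured the day after the last dose. Percent decrease was calculated vs arthritic and nonarthritic controls. ED50 was read from a visually fitted semilog dose-response line.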

Rattus norvegicus [6] = experiment: Decrease in paw volume by the effect of compound at a dose of 30 mg/kg; in short: as §2
Mus musculus [7] = experiment: Effective dose by mouse phenyl-p-benzoquinone writhing (PQW)assay after peroral administration; activity value ranges from (20.2-79.4); details: po; in short: as §1
Mus musculus [8] = experiment: Effective dose by mouse phenyl-p-benzoquinone writhing (PQW)assay after peroral administration; activity value ranges from (3.2-12.3); details: po; in short: as §1
Mus musculus [9] = experiment: Effective dose by mouse phenyl-p-benzoquinone writhing (PQW)assay after peroral administration; activity value ranges from (1.2-4.5); details: po
Mus musculus [10] = experiment: Effective dose by mouse phenyl-p-benzoquinone writhing (PQW)assay after peroral administration; activity value ranges from (2.5 - 8.9); details: po; in short: as §1
Mus musculus [11] = experiment: Effective dose by mouse phenyl-p-benzoquinone writhing (PQW)assay after peroral administration; activity value ranges from (49.8-84.8); details: po; in short: as §1
Mus musculus [12] = experiment: Effective dose by mouse phenyl-p-benzoquinone writhing (PQW)assay after peroral administration; activity value ranges from (4.8-25.4); details: po; in short: as §1
Mus musculus [13] = experiment: Effective dose by mouse phenyl-p-benzoquinone writhing (PQW)assay after peroral administration; activity value ranges from (16.2-99); details: po; in short: as §1
Mus musculus [14] = experiment: Effective dose by mouse phenyl-p-benzoquinone writhing (PQW)assay after peroral administration; activity value ranges from (4.9-8.7); details: po; in short: as §1
Mus musculus [15] = experiment: Effective dose by mouse phenyl-p-benzoquinone writhing (PQW)assay after peroral administration; 20.6-296.0; details: po
Mus musculus [16] = experiment: Effective dose by mouse phenyl-p-benzoquinone writhing (PQW)assay after peroral administration; 30.9-197.0; details: po
Mus musculus [17] = experiment: Effective dose by mouse phenyl-p-benzoquinone writhing (PQW)assay after peroral administration; 0.23-0.53; details: po
Mus musculus [18] = experiment: Effective dose by mouse phenyl-p-benzoquinone writhing (PQW)assay after peroral administration; 16.7-121.5; details: po
Mus musculus [19] = experiment: Effective dose by mouse phenyl-p-benzoquinone writhing (PQW)assay after peroral administration; activity value ranges from (0.07-0.50); details: po
Rattus norvegicus [20] = experiment: Decrease in rat paw volume was evaluated at dose 100 mg/kg; in short: as §2
Mus musculus [21] = experiment: Effective dose by mouse phenyl-p-benzoquinone writhing (PQW)assay after peroral administration; activity value ranges from (0.37-1.52); details: po
Mus musculus [22] = experiment: Effective dose by mouse phenyl-p-benzoquinone writhing (PQW)assay after peroral administration; activity value ranges from (7.5-51.9); details: po; in short: as §1
Mus musculus [23] = experiment: Effective dose by mouse phenyl-p-benzoquinone writhing (PQW)assay after peroral administration; activity value ranges from (28.6-55.9); details: po; in short: as §1
Mus musculus [24] = experiment: Effective dose by mouse phenyl-p-benzoquinone writhing (PQW)assay after peroral administration; activity value ranges from (0.09 - 0.86); details: po
Mus musculus [25] = experiment: Effective dose by mouse phenyl-p-benzoquinone writhing (PQW)assay after peroral administration; activity value ranges from (0.37-1.22); details: po
Mus musculus [26] = experiment: Effective dose by mouse phenyl-p-benzoquinone writhing (PQW)assay after peroral administration; activity value ranges from (2.6-10.7); details: po; in short: as §1
Mus musculus [27] = experiment: Effective dose by mouse phenyl-p-benzoquinone writhing (PQW)assay after peroral administration; 3.1-14.0; details: po

Structure (SMILES): COc1ccc(-c2nc(S(=O)(=O)CS(C)(=O)=O)[nH]c2-c2ccc(OC)cc2)cc1
- ED50 (Mus musculus [1]): > 130 mg/kg
- Decrease (Rattus norvegicus [2]): 43%

Structure (SMILES): CCCSc1nc(-c2ccc(OC)cc2)c(-c2ccc(OC)cc2)[nH]1
- ED50 (Mus musculus [3]): 40 mg/kg

Structure (SMILES): CS(=O)(=O)c1nc(-c2ccccc2Cl)c(-c2ccccc2Cl)[nH]1
- ED50 (Mus musculus [4]): 108 mg/kg
- ED50 (Rattus norvegicus [5]): > 50 mg/kg

Structure (SMILES): COc1ccc(-c2nc([S+]([O-])C(C)C)[nH]c2-c2ccc(OC)cc2)cc1 (stereo not drawn)
- Decrease (Rattus norvegicus [6]): 36%
- ED50 (Mus musculus [1]): > 130 mg/kg

Structure (SMILES): COc1ccccc1-c1nc(S(=O)(=O)C(F)(F)C(F)F)[nH]c1-c1ccccc1OC
- ED50 (Rattus norvegicus [5]): > 9 mg/kg
- ED50 (Mus musculus [7]): 40 mg/kg

Structure (SMILES): O=S(=O)(c1nc(-c2ccc(Cl)cc2)c(-c2ccc(F)cc2)[nH]1)C(F)(F)C(F)F
- ED50 (Mus musculus [8]): 6.3 mg/kg

Structure (SMILES): O=S(=O)(c1nc(-c2ccc(Cl)cc2)c(-c2ccc(Cl)cc2)[nH]1)C(F)F
- ED50 (Mus musculus [9]): 2.3 mg/kg

Structure (SMILES): [O-][S+](c1nc(-c2ccccc2)c(-c2ccccc2)[nH]1)C(F)(F)C(F)F (stereo not drawn)
- ED50 (Mus musculus [10]): 4.7 mg/kg

Structure (SMILES): CCCCC1C(=O)N(c2ccccc2)N(c2ccccc2)C1=O [PHENYLBUTAZONE]
- ED50 (Mus musculus [11]): 65 mg/kg

Structure (SMILES): O=S(=O)(c1nc(-c2ccc(Cl)cc2)c(-c2ccc(Cl)cc2)[nH]1)C(F)(F)C(F)F
- ED50 (Rattus norvegicus [5]): 0.18 mg/kg
- ED50 (Mus musculus [12]): 11 mg/kg

Structure (SMILES): CCC[S+]([O-])c1nc(-c2ccc(OC)cc2)c(-c2ccc(OC)cc2)[nH]1 (stereo not drawn)
- ED50 (Rattus norvegicus [5]): 15 mg/kg
- ED50 (Mus musculus [13]): 40 mg/kg

Structure (SMILES): O=S(=O)(c1nc(-c2ccc(Cl)c(Cl)c2)c(-c2ccccc2)[nH]1)C(F)(F)C(F)F
- ED50 (Rattus norvegicus [5]): 0.22 mg/kg
- ED50 (Mus musculus [14]): 6.5 mg/kg

Structure (SMILES): FC(F)Sc1nc(-c2ccc(Cl)cc2)c(-c2ccc(Cl)cc2)[nH]1
- ED50 (Mus musculus [15]): 78 mg/kg

Structure (SMILES): COc1ccc(-c2[nH]c(SC(F)(F)F)nc2-c2ccc(F)cc2)cc1
- ED50 (Mus musculus [16]): 78 mg/kg

Structure (SMILES): COc1ccc2c(c1)c(CC(=O)O)c(C)n2C(=O)c1ccc(Cl)cc1 [INDOMETHACIN]
- ED50 (Mus musculus [17]): 0.35 mg/kg

Structure (SMILES): COc1ccc(-c2nc(SC(F)(F)C(F)F)[nH]c2-c2ccc(OC)cc2)cc1
- ED50 (Mus musculus [18]): 45 mg/kg
- ED50 (Rattus norvegicus [5]): 4.5 mg/kg

Structure (SMILES): O=S(=O)(c1nc(-c2ccc(F)cc2)c(-c2ccc(F)cc2)[nH]1)C(F)(F)F
- ED50 (Mus musculus [19]): 0.19 mg/kg
- ED50 (Rattus norvegicus [5]): 0.016 mg/kg

Structure (SMILES): CSc1nc(-c2ccccc2)c(-c2ccccc2)[nH]1
- Decrease (Rattus norvegicus [20]): 20%
- ED50 (Mus musculus [1]): > 100 mg/kg

Structure (SMILES): O=S(=O)(c1nc(-c2ccccc2)c(-c2ccccc2)[nH]1)C(F)(F)F
- ED50 (Mus musculus [21]): 0.75 mg/kg

Structure (SMILES): O=S(=O)(c1nc(-c2cccc(Cl)c2)c(-c2ccccc2)[nH]1)C(F)(F)C(F)F
- ED50 (Rattus norvegicus [5]): 0.04 mg/kg
- ED50 (Mus musculus [22]): 19.8 mg/kg

Structure (SMILES): O=S(=O)(c1nc(-c2ccc(C(F)(F)F)cc2)c(-c2ccccc2)[nH]1)C(F)(F)C(F)F
- ED50 (Mus musculus [23]): 40 mg/kg

Structure (SMILES): COc1ccc(-c2[nH]c(S(=O)(=O)C(F)(F)C(F)F)nc2-c2ccc(F)cc2)cc1
- ED50 (Rattus norvegicus [5]): 1.7 mg/kg
- ED50 (Mus musculus [24]): 0.28 mg/kg

Structure (SMILES): O=S(=O)(c1nc(-c2ccc(F)cc2)c(-c2ccc(F)cc2)[nH]1)C(F)(F)C(F)F [TIFLAMIZOLE]
- ED50 (Mus musculus [25]): 0.67 mg/kg

Structure (SMILES): [O-][S+](CC(F)(F)F)c1nc(-c2ccc(Cl)cc2)c(-c2ccc(Cl)cc2)[nH]1 (stereo not drawn)
- ED50 (Rattus norvegicus [5]): 2.3 mg/kg
- ED50 (Mus musculus [26]): 5.3 mg/kg

Structure (SMILES): O=S(=O)(c1nc(-c2ccccc2)c(-c2ccccc2)[nH]1)C(F)(F)C(F)Br (stereo not drawn)
- ED50 (Mus musculus [27]): 6.6 mg/kg
